Hits are enriched below; roughly 11% of the tested compounds scored in any of these assays.
Lmaj promast: Leishmania major promastigote growth inhibition, primary screen; Leishmania major promastigotes, resazurin fluorescence viability; inhibition, % at 10 µM; hit rate 9% among 200,000;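 further: promastigotes grown with compound for 44 hours at 28 °C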
WT yeast gro inh: growth inhibition of WT strain, primary screen, mitochondrial fusion inhibitor project, WT and mutant strains, chemical genetic | mitochondrial fusion phenotypic screen | inhibition, % at 10 µM | hit rate 2.1% among 190,000 | AID 1362, 2008; in the data active means inhibition above about 58%; tested in S. cerevisiae
G6PDH counter: L. mesenteroides G6PDH inhibitors, counter-screen for G6PDH-coupled screening assays, biochemical, Leuconostoc mesenteroides enzyme; glucose-6-phosphate dehydrogenase [Leuconostoc mesenteroides]; Purified L. mesenteroides G6PDH, diaphorase/resazurin coupled fluorescence, 45 min; inhibition, % at 5 µM; hit rate 0.12% among 200,000; AID 1020, 2008
Diaphorase act: compounds boosting diaphorase resazurin reduction – biochemical, uHTS, resorufin fluorescence, counter-screen for diaphorase-coupled primary assays, primary screen; activation factor at 20 µM; Diaphorase/resazurin coupled assay, 16 min; active compounds read high; 1 = vehicle wells, 0 = NADH-free wells; hit rate 0.005% among 190,000;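 active means diaphorase activity raised at least twofold by the compound at 20 µM; inactive means activation factor below 2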
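Material: Purified diaphorase enzyme from Clostridium kluyveri | Buffer or medium: 50 mM HEPES pH 7.4 with 4.542 mM MgCl2, 0.005% Tween 20 | Times: 16 min enzyme reaction, ambient temperature | Signal: Red resorufin fluorescence at 544/590 nm excitation/emission | Measure: Increased resorufin signal from activators or reducing compounds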
Diaph inh CS: diaphorase inhibitors and chemical oxidizers, primary screen, counter-screen for diaphorase-coupled primary assays, biochemical, uHTS, resorufin fluorescence | diaphorase resazurin-to-resorufin fluorescence, NADH, 16 min; bacterial (C. kluyveri) enzyme, not human | inhibition, % at 20 µM | hit rate 0.69% among 190,000 | AID 1217, 2008;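 active means primary screen inhibition at 20 µM above a set limit, cut at about 50% in these data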;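 further: plate controls were DMSO with full reaction for no effect and wells lacking NADH for full effect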
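Detection: fluorescence of resorufin formed from resazurin, Ex 544/Em 590 nm; test system: Clostridium kluyveri diaphorase enzyme; amount: 0.14 U/mL diaphorase, enzyme working solution; times: 16-min room-temperature incubation before reading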
An asterisk follows results filed as active. Unless noted, no stated cut-off is given here; in the data, active means inhibition above about 50%; inactive means the rest.

Results for COc1cc(-c2cc(C(=O)NN3CCN(C)CC3)c3ccccc3n2)cc(OC)c1OC ?
Lmaj promast: 91*; WT yeast gro inh: -5; G6PDH counter: 16; Diaphorase act: 1.1; Diaph inh CS: -13

How did O=C(c1ccccc1)c1ccc(C(=O)N2CCN(c3ccc(F)cc3)CC2)o1 do in these assays?
Lmaj promast: 2; WT yeast gro inh: -13; G6PDH counter: 3; Diaphorase act: 0.8; Diaph inh CS: 16

What do the screens show for `CCOC(=O)C1=C(C)NC(SC(C)=O)=NC1c1ccc(OC(C)=O)c(OC)c1` (centres undefined)?
Lmaj promast: 29; WT yeast gro inh: 76*; G6PDH counter: 2; Diaphorase act: 0.8; Diaph inh CS: 18

Results for CC(C(=O)N1CCN(Cc2ccc3c(c2)OCO3)CC1)c1ccc([N+](=O)[O-])cc1 (centres undefined) ?
Lmaj promast: 80*; WT yeast gro inh: -2; G6PDH counter: 10; Diaphorase act: 1; Diaph inh CS: 4

How did COc1ccc(/C=C2/C(=O)N(c3nc4ccccc4s3)N=C2CSc2ccc(Cl)cc2)cc1 do in these assays?
Lmaj promast: 100*; WT yeast gro inh: 2; G6PDH counter: 8; Diaphorase act: 0.9; Diaph inh CS: 7

What do the screens show for `Cc1cc(NC(=O)COC(=O)[C@H](C)NC(=O)c2ccccc2)no1`?
Lmaj promast: 0; G6PDH counter: 10; Diaphorase act: 1; Diaph inh CS: 0

How did O=C(Nc1ccc(Cl)cc1)c1ccc(Br)cc1F do in these assays?
Lmaj promast: 7; WT yeast gro inh: -1; G6PDH counter: 3; Diaphorase act: 0.9; Diaph inh CS: 5

What do the screens show for `CCCCC(CC)CNC(=O)c1ncn[nH]1` (centres undefined)?
Lmaj promast: -6; WT yeast gro inh: -13; G6PDH counter: -4; Diaphorase act: 0.9; Diaph inh CS: 8

How did CC(=O)Nc1ccc(NC(=O)CN(c2ccc(F)cc2)S(=O)(=O)c2ccc3c(c2)OCCO3)cc1 do in these assays?
Lmaj promast: 21; WT yeast gro inh: -14; G6PDH counter: -4; Diaphorase act: 0.9; Diaph inh CS: 13

What do the screens show for `COc1cccc(NC(=O)CCNC(=O)Cn2ccc3ccccc3c2=O)c1`?
Lmaj promast: -2; WT yeast gro inh: 0; G6PDH counter: 7; Diaphorase act: 0.9; Diaph inh CS: 12

Results for COc1ccccc1N1CCN(C(=O)c2oc3cc(C)cc(C)c3c2C)CC1 ?
Lmaj promast: 7; WT yeast gro inh: 76*; G6PDH counter: 16; Diaphorase act: 0.8; Diaph inh CS: 24

Results for O=C(c1cc([N+](=O)[O-])ccc1N1CCCCC1)N1CCc2ccccc21 ?
Lmaj promast: 27; WT yeast gro inh: 11; G6PDH counter: 2; Diaphorase act: 0.8; Diaph inh CS: 17

Results for CCN=c1scc(C)n1/N=C/c1ccc(O)c(O)c1O ?
Lmaj promast: -9; WT yeast gro inh: 4; G6PDH counter: 36; Diaphorase act: 0.2; Diaph inh CS: 79*

Results for OC(CNCc1ccc(-c2ccccc2)cc1)c1ccccc1 (centres undefined) ?
Lmaj promast: 99*; WT yeast gro inh: 60*; G6PDH counter: 0; Diaphorase act: 1; Diaph inh CS: 4

How did CC(C)=CCN1CCN(Cc2cccnc2)CC1CCO (centres undefined) do in these assays?
Lmaj promast: -7; WT yeast gro inh: 6; G6PDH counter: 8

What do the screens show for `COc1ccccc1C(=O)C1CCCN(Cc2cccc3nccnc23)C1` (centres undefined)?
Lmaj promast: 1; WT yeast gro inh: -2; G6PDH counter: 2; Diaphorase act: 0.8; Diaph inh CS: 21

Results for Cc1ccc(Nc2ccc(C(=O)O)cc2N)cc1 ?
Lmaj promast: -6; WT yeast gro inh: 73*; G6PDH counter: 0; Diaphorase act: 0.8; Diaph inh CS: 15

How did CCOC(=O)c1c(-c2ccccc2)oc2ccc(O)c(CN3CCCC3)c12 do in these assays?
Lmaj promast: 99*; WT yeast gro inh: 31; G6PDH counter: 6; Diaphorase act: 0.9; Diaph inh CS: 5

How did Clc1ccc(OCCCN2CCCCC2)c(Br)c1 do in these assays?
Lmaj promast: 99*; WT yeast gro inh: 24; G6PDH counter: 1; Diaphorase act: 0.9; Diaph inh CS: 11

Results for Cc1ccc(CNC(=O)c2ccc(OCC3CCCO3)cc2)cc1 (centres undefined) ?
Lmaj promast: 68*; WT yeast gro inh: 15; G6PDH counter: 7; Diaphorase act: 0.9; Diaph inh CS: 6

How did CCOC(=O)C1CCN(Cc2ccc(OC)cc2OC)CC1 do in these assays?
Lmaj promast: -2; WT yeast gro inh: 13; G6PDH counter: 29; Diaphorase act: 1; Diaph inh CS: 4

How did Cc1ccc(-c2c(C(=O)NCc3ccccc3)oc(=O)c3ccccc23)cc1 do in these assays?
Lmaj promast: 3; WT yeast gro inh: 10; G6PDH counter: 0; Diaphorase act: 0.9; Diaph inh CS: 13

How did O=C(c1ccccc1)N(Cc1ccc2c(c1)OCO2)Cc1nc2ccccc2c(=O)[nH]1 do in these assays?
Lmaj promast: 3; WT yeast gro inh: 1; G6PDH counter: -7; Diaphorase act: 0.8; Diaph inh CS: 20

What do the screens show for `COc1cccc(Nc2nc(-c3sc(NC(=O)c4ccccc4)nc3C)cs2)c1`?
Lmaj promast: 20; WT yeast gro inh: 66*; G6PDH counter: 4; Diaphorase act: 0.8; Diaph inh CS: 16

Results for COc1ccc(N2CCN(c3ccc(Cl)nn3)CC2)cc1 ?
Lmaj promast: 2; WT yeast gro inh: -6; G6PDH counter: 0; Diaphorase act: 1; Diaph inh CS: 2

Results for Cc1ccc(-c2nn(-c3ccccc3)cc2C(N)=O)o1 ?
Lmaj promast: -4; WT yeast gro inh: -19; G6PDH counter: 12; Diaphorase act: 0.8; Diaph inh CS: 16

Results for CCOC(=O)C1CCN(C(=O)c2sc3nc(-c4ccc(F)cc4)cn3c2C)CC1 ?
Lmaj promast: 6; WT yeast gro inh: -5; G6PDH counter: 2; Diaphorase act: 0.9; Diaph inh CS: 12

What do the screens show for `CCOC(=O)c1ccc(Oc2nc(NC)nc(Nc3ccccc3)n2)cc1`?
Lmaj promast: 97*; WT yeast gro inh: -1; G6PDH counter: 2; Diaphorase act: 0.9; Diaph inh CS: 5

How did C=CCn1c(=O)c2c3c(sc2n2c(Nc4ccc(C(=O)OCC)cc4)nnc12)CCCC3 do in these assays?
Lmaj promast: 94*; WT yeast gro inh: 7; G6PDH counter: 0; Diaphorase act: 1; Diaph inh CS: -2

High-throughput results as filed in PubChem.
